Screens deposited in PubChem by Johns Hopkins Ion Channel Center.
Only some compounds are listed: those with a hit (about 2.3% of all), similar ones and a draw of the others.
TRPC6 act: mouse TRPC6 channel activation; B-score at 10 µM; HEK293-TRPC6 membrane potential dye fluorescence; active compounds read high; 310,000 compounds, 0.13% hits;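 active = B-score of the integrated fluorescence ratio above library mean plus 3 SD, and starting fluorescence ratio within library mean plus 5 SD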;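 also: higher score means more depolarization so channel activation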
Target sequence (Q61143 whole entry, looked up): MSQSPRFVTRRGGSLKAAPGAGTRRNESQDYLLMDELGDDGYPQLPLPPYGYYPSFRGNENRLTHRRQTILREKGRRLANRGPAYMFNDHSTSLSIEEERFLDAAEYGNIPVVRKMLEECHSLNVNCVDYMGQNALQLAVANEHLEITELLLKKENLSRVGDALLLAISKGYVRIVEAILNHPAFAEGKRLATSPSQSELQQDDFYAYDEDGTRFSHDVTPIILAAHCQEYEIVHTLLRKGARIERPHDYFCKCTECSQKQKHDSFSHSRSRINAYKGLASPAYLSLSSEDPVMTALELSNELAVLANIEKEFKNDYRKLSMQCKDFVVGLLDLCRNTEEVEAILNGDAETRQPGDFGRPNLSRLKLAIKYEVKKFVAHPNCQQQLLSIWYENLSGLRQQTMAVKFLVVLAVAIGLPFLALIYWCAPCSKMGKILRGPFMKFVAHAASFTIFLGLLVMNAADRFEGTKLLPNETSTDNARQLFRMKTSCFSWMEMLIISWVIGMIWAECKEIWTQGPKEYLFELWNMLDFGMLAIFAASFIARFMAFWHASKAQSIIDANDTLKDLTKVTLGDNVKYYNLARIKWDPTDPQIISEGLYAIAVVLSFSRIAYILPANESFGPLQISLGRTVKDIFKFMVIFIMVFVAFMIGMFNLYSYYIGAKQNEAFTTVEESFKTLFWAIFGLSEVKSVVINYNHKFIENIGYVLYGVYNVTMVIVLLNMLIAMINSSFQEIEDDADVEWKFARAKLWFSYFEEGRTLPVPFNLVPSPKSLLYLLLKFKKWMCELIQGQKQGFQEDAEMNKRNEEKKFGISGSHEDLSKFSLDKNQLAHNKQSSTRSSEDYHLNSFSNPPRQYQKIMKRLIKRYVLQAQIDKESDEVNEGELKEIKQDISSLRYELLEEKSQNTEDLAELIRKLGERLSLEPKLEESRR
TRPC4 agonist: opens the mouse TRPC4 cation channel | Q9QUQ5 | HEK293 TRPC4beta/mu-opioid, Fluo4 calcium fluorescence; active compounds read high | B-score at 10 µM | AID 2237 | 310,000 compounds, 0.49% hits;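 active = B-score above 5 SD of library B-scores, and initial fluorescence ratio not above library mean plus 5 SD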;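 also: positive B-score marks a calcium rise read as TRPC4 activation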
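System: HEK293 cells stably co-expressing mouse TRPC4beta and mu-opioid receptor; Schedule: Fluo4 dye loading 45 min at room temperature, 110 s recording; Detection: Fluo4 fluorescence, kinetic; Evaluation: B-scored integrated calcium fluorescence ratio; Controls: buffer (low) and maximal DAMGO (high).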
TRPC4 inh: blocks the mouse TRPC4 cation channel | B-score at 10 µM | HEK293 TRPC4beta/mu-opioid, DAMGO-evoked Fluo4 calcium flux; active compounds read low | 300,000 compounds, 0.39% hits | AID 2247;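 active = B-score over 3 SD under the library average, no early fluorescence shift, positive overall ratio signal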
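Test system – stable TRPC4beta/mu-opioid receptor HEK293 cells · Probe or stimulus – DAMGO, a submaximal dose followed by a maximal one · Dosing – one concentration per compound · Signal – Fluo4 calcium fluorescence by kinetic imaging, 5 s 1 Hz baseline · Evaluation – per-well B score of integrated baseline-normalized Fluo4 ratio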
TRPC6 inhibitor: inhibitors of mouse TRPC6 channel; 310,000 compounds, 1.1% hits; B-score at 10 µM; AID 2553; Q61143; HEK293-TRPC6, membrane potential dye, ACh-evoked depolarization; active compounds read low;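 active = B-score under library mean minus 3 SD, initial fluorescence not abnormally high, positive integrated signal ratio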;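 also: B-score derived from integrated fluorescence ratio over the kinetic read; more negative B-score means stronger inhibition of depolarization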
TRPC4 potent: TRPC4 (mouse) allosteric potentiation; B-score at 10 µM; HEK293 TRPC4beta/mu-opioid, DAMGO EC20, Fluo-4 Ca2+ flux; active compounds read high; 310,000 compounds, 0.42% hits;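 active = B-score of calcium response area above 5 SD of library B-scores, with initial fluorescence ratio within 5 SD of library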
TRPC4 sel inh 2: second selectivity test of TRPC6 inhibitors: effect on mouse TRPC4; shares compounds with TRPC6 inhibitor; HEK293 TRPC4/MOR, membrane potential dye fluorescence; channel activated by saturating DAMGO dose; inhibition, % at 10 µM; 920 compounds, 42% hits; AID 2776;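 active = compounds whose fluorescence signal differed from control wells by over 3 SD, either direction, in both duplicate plates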
TRPC4 spec: tests whether TRPC6 inhibitors also affect mouse TRPC4. shares compounds with TRPC6 inhibitor. HEK293 TRPC4/mu-opioid, membrane potential fluorescence. activity change, negative = inhibition, % at 10 µM. 920 compounds, 61% hits. AID 2777;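 active = rise or fall in signal beyond 3 SD of buffer-only wells in both replicate plates, either sign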;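 also: integrated kinetic ratio of fluorescence range over baseline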
HEK293 MPD ctr 2-1: second counter-screen for TRPC6 inhibitors: parental HEK293 cells | parental HEK293 membrane potential dye fluorescence; maximal acetylcholine challenge after compound addition | shares compounds with TRPC6 inhibitor | signal change vs control, % at 10 µM | 920 compounds, 31% hits | AID 2779;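 active = membrane potential signal moving either way by over 3 SD of the maximum-effect control, in both duplicate plates, meaning non-specific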
HEK293 MPD ctr-1: checks TRPC6 inhibitor effects in parental HEK293 cells; 920 compounds, 60% hits; shares compounds with TRPC6 inhibitor; parental HEK293 membrane potential dye fluorescence; AID 2780; membrane potential signal change, % at 10 µM;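 active = membrane potential signal shifting up or down by more than 3 SD of buffer-only wells, on both duplicate plates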
HEK293 MPD ctr-2: counter-screen for TRPC6 modulators: effect in parental HEK293 cells; 2,400 compounds, 51% hits; membrane potential dye fluorescence; shares compounds with TRPC6 inhibitor; membrane potential signal change, % at 10 µM;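 active = membrane potential signal moves up or down beyond 5 SD from buffer-only wells, on both duplicate plates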
HEK293 MPD ctr 2-2: second counter-screen for TRPC6 modulators: effect in parental HEK293 cells. shares compounds with TRPC6 inhibitor. membrane potential dye fluorescence; after compound, maximal acetylcholine stimulation. inhibition, % at 10 µM. 2,400 compounds, 14% hits;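 active = membrane potential signal drops by more than 5 SD from the mean control signal, in both duplicate plates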
TRPC4 ctr mod: tests whether TRPC6 modulators also affect mouse TRPC4 | HEK293 TRPC4/mu-opioid, membrane potential fluorescence | AID 488927 | 2,400 compounds, 69% hits | shares compounds with TRPC6 inhibitor | percent change from control (negative = decrease, positive = increase), % at 10 µM;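 active = membrane potential signal moved up or down beyond 5 SD of buffer control wells, in both duplicate plates, actives on both sides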
TRPC4 ctr inh 2: second selectivity test of TRPC6 modulators against mouse TRPC4. inhibition, % at 10 µM. AID 488928. shares compounds with TRPC6 inhibitor. HEK293 TRPC4/mu-opioid, membrane potential dye fluorescence; stimulated with maximal-effect DAMGO. 2,400 compounds, 55% hits;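 active = drop in membrane potential signal beyond 5 SD of the control wells in both duplicate plates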;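 also: TRPC4 counter screen for TRPC6 hits run under conditions tuned for TRPC6 not TRPC4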
TRPC6 inh conf: confirmation of mouse TRPC6 inhibitors; inhibition, % at 10 µM; 3,300 compounds, 43% hits; shares compounds with TRPC6 inhibitor; HEK293-TRPC6, membrane potential dye, ACh-evoked depolarization; AID 488960;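 active = fluorescence ratio falls more than 5 SD below the full-stimulation control mean, in both duplicate runs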;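 also: integrated fluorescence ratio of peak minus minimum over baseline after agonist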
TRPC6 act conf: mouse TRPC6 activator confirmation; shares compounds with TRPC6 inhibitor; HEK293-TRPC6 membrane potential dye fluorescence, FDSS; activation, % at 10 µM; 2,800 compounds, 11% hits;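 active = ratio signal rise beyond 5 SD above unstimulated control wells' mean, seen in both duplicate runs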
A number is an active result; – = inactive; · = not tested or not shown.

SMILES	TRPC6 act	TRPC4 agonist	TRPC4 inh	TRPC6 inhibitor	TRPC4 potent	HEK293 MPD ctr-2	HEK293 MPD ctr 2-2	TRPC4 ctr mod	TRPC4 ctr inh 2	TRPC6 inh conf	TRPC6 act conf	others
Cc1cccc(N2CCN(C(=O)C3COc4ccccc4O3)CC2)c1C (centres undefined)	–	–	–	-5.1	–	–	–	–	–	42%	·
COc1ccc(Nc2ccc(S(=O)(=O)N3CCCCC3)cc2[N+](=O)[O-])cc1	–	–	–	-5.3	26	–	–	–	–	–	–
CC(=O)c1ccc2cccc3c2c1N=CN3C	–	–	–	-8.9	–	-146%	68%	-66%	50%	50%	–
Cc1sc2nc(CN3CCCCC3)nc(Nc3ccc4c(c3)OCCO4)c2c1C	–	–	–	-5	–	–	–	–	–	44%	·
O=C(CNCCC1=CCCCC1)Nc1ccc(N2CCCCCC2)cc1	–	–	–	-7.23	–	·	·	·	·	–	–	TRPC4 sel inh 2=70.0%;TRPC4 spec=-11.9%;HEK293 MPD ctr 2-1=–;HEK293 MPD ctr-1=-152.0%
Cc1cccc(C)c1OCCNC(=O)c1ccc2ccccc2n1	12.5	–	–	-13.4	–	149.5%	–	–	44.0%	91.0%	77.5%
O=C(CN1CCCC1)N1CCCc2c1c(=O)oc1ccc(OCc3ccccc3)cc21	–	–	–	-6.5	–	–	–	–	70%	–	–
COC(=O)c1cc(C#N)c(Oc2ccccc2)nc1C	–	–	–	–	–	·	·	·	·	·	·
COc1ccccc1N(CC(=O)NC1CCCCC1)S(=O)(=O)c1ccccc1	–	–	–	-5.1	–	474%	–	208%	38%	–	·
CCOC(=O)C(C)Sc1nc2c(cnn2-c2ccc(F)cc2)c(=O)[nH]1 (centres undefined)	–	–	–	–	–	·	·	·	·	·	·
CC(=O)Nc1ccc(OS(=O)(=O)c2cc(Cl)ccc2C)cc1	–	–	–	–	–	·	·	·	·	·	·
CCN1C(=O)C(=O)N(CC(=O)c2[nH]c(C)c(C(C)=O)c2C)C1=O	–	–	–	–	–	·	·	·	·	·	·
CC(=O)c1ccc(N2CCN(C(=O)/C=C/c3ccc(S(=O)(=O)N4CCOCC4)cc3)CC2)cc1	–	–	–	–	–	·	·	·	·	·	·
Cc1ccc(-n2cc(CNCCN3CCOC3=O)c(-c3cccc(C)c3)n2)cc1	–	–	–	-5.8	–	–	–	10%	58%	–	–
CC(NC(=O)C(=O)N1CCCCC1)C(c1cccs1)N1CCN(C)CC1 (centres undefined)	–	–	–	–	–	·	·	·	·	·	·
O=C(OCCN1CCCCC1)c1ccccc1Br	–	–	–	–	–	·	·	·	·	·	·
O=C(COC(=O)/C=C/c1ccc(C(F)(F)F)cc1)NCc1ccco1	–	–	–	–	–	·	·	·	·	·	·
Cc1noc(C)c1C(=O)N(C)CC(=O)Nc1ccc(F)c(F)c1F	–	–	–	–	–	·	·	·	·	·	·
C=CC[N+]1(CC#CCOC(c2ccccc2)c2ccccc2)CCOCC1	–	–	–	-5.5	–	–	–	-16%	–	37%	–
CCOc1ccc(S(=O)(=O)Nc2ccc(C(=O)NCC(c3ccco3)N3CCCCC3)cc2)cc1 (centres undefined)	–	–	–	–	–	·	·	·	·	·	·
CCOc1cc(N2CCOCC2)c(OCC)cc1NC(=O)CN1C(=O)C2CC=CCC2C1=O (centres undefined)	–	–	–	–	–	·	·	·	·	·	·
COc1cc(C2C(C#N)=C(N)Oc3cc(N(C)C)ccc32)cc2c1OCO2 (centres undefined)	11.6	64	–	–	–	256.0%	–	53.0%	–	–	62.0%
COCCNC(=S)Nc1ccc2nc(N3CCOCC3)cc(C)c2c1	–	–	–	–	–	·	·	·	·	·	·
CN(C)C=NCCn1c(N2CCOCC2)nc2c1c(=O)n(C)c(=O)n2C	–	–	–	-7.1	–	-274%	–	-44%	35%	–	–
Cc1ccc2sc(N3CCN(C(=O)C4=COCCO4)CC3)nc2c1C	–	–	–	-5.41	–	–	–	17.0%	–	67.5%	·
SMILES	TRPC6 act	TRPC4 agonist	TRPC4 inh	TRPC6 inhibitor	TRPC4 potent	HEK293 MPD ctr-2	HEK293 MPD ctr 2-2	TRPC4 ctr mod	TRPC4 ctr inh 2	TRPC6 inh conf	TRPC6 act conf	others
COc1ccc(-n2cnnc2SCC(=O)N(C)c2ccccc2)cc1	–	–	–	–	–	·	·	·	·	·	·
CC(=O)OC(C#CCN1CCOCC1)c1ccccc1 (centres undefined)	–	–	–	–	–	·	·	·	·	·	·
Cc1ccc(Sc2c([N+](=O)[O-])c(C)nn2C)cc1	–	–	–	-8.32	–	·	·	·	·	84.7%	–	TRPC4 sel inh 2=–;TRPC4 spec=–;HEK293 MPD ctr 2-1=-4.0%;HEK293 MPD ctr-1=–
Cc1ccc(S(=O)(=O)n2cnc(C)c2)cc1	–	–	–	-8.2	–	·	·	·	·	–	–	TRPC4 sel inh 2=–;TRPC4 spec=–;HEK293 MPD ctr 2-1=–;HEK293 MPD ctr-1=–
O=c1c(C(c2ccc(F)cc2)c2c(O)nc3n(c2=O)CCS3)c(O)nc2n1CCS2	–	–	–	–	–	·	·	·	·	·	·
Nc1c(C(=O)c2ccc(Cl)cc2)sc2nsc(SCCN3CCOCC3)c12	–	–	–	–	–	·	·	·	·	·	·
O=C(Cn1nc(C(F)F)cc1C1CC1)N1CCCC1	–	–	–	–	–	·	·	·	·	·	·
O=C1CSC(c2c(F)cccc2Cl)N1c1cccc(F)c1 (centres undefined)	–	–	–	-5.1	–	–	–	12%	–	–	–
CCOC(=O)c1cnc2ccc(OC)cc2c1Nc1ccc2c(c1)OCCO2	–	–	–	-7.5	–	·	·	·	·	–	–	TRPC4 sel inh 2=–;TRPC4 spec=-14%;HEK293 MPD ctr 2-1=–;HEK293 MPD ctr-1=-292%
Cc1cc(=O)oc2cc(OCC(=O)N3CCN(C(=O)c4ccco4)CC3)ccc12	–	–	–	-5.51	–	–	–	–	–	–	–
Cc1cc(NC(=O)CSc2ccc3nnc(-c4cccs4)n3n2)no1	–	–	–	-5.3	–	-159%	–	-36%	–	–	–
